Data reported in paper PMC8923172 (Antimicrobial Agents and Chemotherapy, 2022).
Like-named read-outs stand apart in the source and are kept apart here. Marks after values point to notes of the source that are not given here. Residues, ends and D or L forms follow the SMILES beside them.

Tests used:
[1] = Hematology of cynomolgus monkeys at the end of treatment; type: in vivo; settings: male, median (IQR)
Method in brief: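 GLP 10-day study in male and female cynomolgus monkeys (n = 3-5/sex/group) dosed once daily with 0 (placebo), 5, 10 or 15 mg/kg test compound by i.v. infusion over 60 ± 5 min. Hematology, serum chemistry and coagulation were taken at end of treatment and reported as median (IQR). Dose groups were compared by Kruskal-Wallis with Dunn's multiple comparison test.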

[2] = for Cmax: 20-min i.v. infusion, n=12, estimate (SE); for AUCτ / λz: i.v. infusion, n=12, pooled

In the case of CC[C@H](C)[C@@H]1NC(=O)[C@@H]2CSSC[C@H](NC(=O)[C@H](CCCNC(=N)N)NC(=O)[C@@H]3CSSC[C@H](NC1=O)C(=O)N[C@@H]([C@@H](C)O)C(=O)N[C@@H](CCCNC(=N)N)C(=O)NCC(=O)N[C@@H](Cc1ccccc1)C(=O)N3)C(=O)N[C@@H](CC(C)C)C(=O)N[C@H]1CSSC[C@H](NC(=O)[C@H](C(C)C)NC(=O)CNC(=O)[C@H](CCCNC(=N)N)NC(=O)[C@H](CCCNC(=N)N)NC1=O)C(=O)N[C@@H](CCCNC(=N)N)C(=O)N2 [RTD-1, Rhesus theta (θ) defensin-1] (HELM PEPTIDE1{G.F.C.R.C.L.C.R.R.G.V.C.R.C.I.C.T.R}$PEPTIDE1,PEPTIDE1,3:R3-16:R3|PEPTIDE1,PEPTIDE1,5:R3-14:R3|PEPTIDE1,PEPTIDE1,7:R3-12:R3|PEPTIDE1,PEPTIDE1,1:R1-18:R2$$$V2.0), the Hemoglobin ([1]; 5 mg/kg/day) is reported as 12.70 (0.85) g/dL, the “LUC, absolute” value ([1]; 5 mg/kg/day) is reported as 0.15 (0.07) 10^3/mm^3 and the “Lymphocytes, absolute” value ([1]; 5 mg/kg/day) is reported as 6.85 (3.12) 10^3/mm^3. The MCH ([1]; 5 mg/kg/day) was 19.80 (0.55) pg, the MCHC ([1]; 5 mg/kg/day) was 26.40 (1.55) g/dL and the MCV ([1]; 5 mg/kg/day) was 75.10 (2.10) fL. For the same compound, the “Monocytes, absolute” value ([1]; 5 mg/kg/day) was 0.74 (0.23) 10^3/mm^3, the “Neutrophils, absolute” value ([1]; 5 mg/kg/day) was 4.65 (3.33) 10^3/mm^3 and the Platelets ([1]; 5 mg/kg/day) was 358.00 (21.50) 10^3/mm^3. The RBC ([1]; 5 mg/kg/day) was 6.06 (0.42) 10^6/mm^3, the RDW ([1]; 5 mg/kg/day) was 15.40 (1.00) % and the “Reticulocytes, absolute” value ([1]; 5 mg/kg/day) was 43.70 (23.20) 10^9/L. The WBC ([1]; 5 mg/kg/day) was 14.70 (5.95) 10^3/mm^3, the “Basophils, absolute” value ([1]; 10 mg/kg/day) was 0.08 (0.04) 10^3/mm^3 and the “Eosinophils, absolute” value ([1]; 10 mg/kg/day) was 0.20 (0.06) 10^3/mm^3. The Hematocrit ([1]; 10 mg/kg/day) was 42.60 (5.20) %, the Hemoglobin ([1]; 10 mg/kg/day) was 11.90 (1.30) g/dL and the “LUC, absolute” value ([1]; 10 mg/kg/day) was 0.15 (0.01) 10^3/mm^3. For the same compound, the “Lymphocytes, absolute” value ([1]; 10 mg/kg/day) was 5.85 (2.85) 10^3/mm^3, the MCH ([1]; 10 mg/kg/day) was 20.30 (1.00) pg and the MCHC ([1]; 10 mg/kg/day) was 27.90 (0.35) g/dL. The MCV ([1]; 10 mg/kg/day) was 72.00 (4.00) fL, the “Monocytes, absolute” value ([1]; 10 mg/kg/day) was 0.63 (0.18) 10^3/mm^3 and the “Neutrophils, absolute” value ([1]; 10 mg/kg/day) was 4.31 (1.38) 10^3/mm^3. For the same compound, the Platelets ([1]; 10 mg/kg/day) was 450.00 (114.00) 10^3/mm^3, the RBC ([1]; 10 mg/kg/day) was 6.35 (0.58) 10^6/mm^3 and the RDW ([1]; 10 mg/kg/day) was 17.20 (1.35) %. For the same compound, the “Reticulocytes, absolute” value ([1]; 10 mg/kg/day) was 60.00 (71.70) 10^9/L, the WBC ([1]; 10 mg/kg/day) was 11.00 (1.75) 10^3/mm^3 and the “Basophils, absolute” value ([1]; 15 mg/kg/day) was 0.11 (0.10) 10^3/mm^3. The “Eosinophils, absolute” value ([1]; 15 mg/kg/day) was 0.39 (0.70) 10^3/mm^3, the Hematocrit ([1]; 15 mg/kg/day) was 38.40 (2.30) % and the Hemoglobin ([1]; 15 mg/kg/day) was 11.10 (0.90) g/dL. For the same compound, the “LUC, absolute” value ([1]; 15 mg/kg/day) was 0.17 (0.11)^c 10^3/mm^3, the “Lymphocytes, absolute” value ([1]; 15 mg/kg/day) was 4.78 (2.17) 10^3/mm^3 and the MCH ([1]; 15 mg/kg/day) was 20.20 (0.90) pg. The MCHC ([1]; 15 mg/kg/day) was 28.90 (1.20) g/dL, the MCV ([1]; 15 mg/kg/day) was 71.20 (3.40) fL and the “Monocytes, absolute” value ([1]; 15 mg/kg/day) was 1.10 (0.74) 10^3/mm^3. For the same compound, the “Neutrophils, absolute” value ([1]; 15 mg/kg/day) was 7.62 (9.59) 10^3/mm^3, the Platelets ([1]; 15 mg/kg/day) was 634.00 (42.00)^d 10^3/mm^3 and the RBC ([1]; 15 mg/kg/day) was 5.56 (0.40) 10^6/mm^3. The RDW ([1]; 15 mg/kg/day) was 14.80 (0.80) %, the “Reticulocytes, absolute” value ([1]; 15 mg/kg/day) was 69.10 (47.50) 10^9/L and the WBC ([1]; 15 mg/kg/day) was 14.90 (12.80) 10^3/mm^3. For the same compound, the Cmax ([2]; 5 mg/kg Day 1) was 7,468 (1,202)^b ng/mL, the AUCτ ([2]; 5 mg/kg Day 1) was 14,956 ng · h/mL and the λz ([2]; 5 mg/kg Day 1) was 0.056 h⁻¹. For the same compound, the AUCτ ([2]; 5 mg/kg Day 7) was 12,468 ng · h/mL, the λz ([2]; 5 mg/kg Day 7) was 0.104 h⁻¹ and the “AUCτ on day 7 lower than AUC0-∞ on day 1” value ([2]; 5 mg/kg/day) was 22%. The Cmax ([2]; 10 mg/kg Day 1) was 27,533 (1,419)* ng/mL, the AUCτ ([2]; 10 mg/kg Day 1) was 41,669 ng · h/mL and the λz ([2]; 10 mg/kg Day 1) was 0.148 h⁻¹. The λz ([2]; 10 mg/kg Day 7) was 0.133 h⁻¹, the “AUCτ on day 7 lower than AUC0-∞ on day 1” value ([2]; 10 mg/kg/day) was 19% and the Cmax ([2]; 20 mg/kg Day 1) was 35,400 (5,350)# ng/mL. The λz ([2]; 20 mg/kg Day 1) was 0.221 h⁻¹, the “plasma levels during the recovery period (day 25)” value ([2]; all rats except one female at 10 mg/kg) was “undetectable” and the “increase in AUC0-∞ from 5 mg/kg to 20 mg/kg” value ([2]; single ascending dose) was 8 fold.
